In PubChem BioAssay AID2247 (Johns Hopkins Ion Channel Center, 2010) one finds B-score data, which are given here for 67 compounds.

Among all 300,000 compounds or so, about 1,200 (0.4%) were called active.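 Rule for the calls: active = B-score over 3 SD under the library average, no early fluorescence shift, positive overall ratio signal; inactive = the rest.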 Many of the other results were omitted from the sample, so actives are more common in it than they were.

Chain of Short transient receptor potential channel 4 (Mus musculus) (Q9QUQ5 whole entry, looked up): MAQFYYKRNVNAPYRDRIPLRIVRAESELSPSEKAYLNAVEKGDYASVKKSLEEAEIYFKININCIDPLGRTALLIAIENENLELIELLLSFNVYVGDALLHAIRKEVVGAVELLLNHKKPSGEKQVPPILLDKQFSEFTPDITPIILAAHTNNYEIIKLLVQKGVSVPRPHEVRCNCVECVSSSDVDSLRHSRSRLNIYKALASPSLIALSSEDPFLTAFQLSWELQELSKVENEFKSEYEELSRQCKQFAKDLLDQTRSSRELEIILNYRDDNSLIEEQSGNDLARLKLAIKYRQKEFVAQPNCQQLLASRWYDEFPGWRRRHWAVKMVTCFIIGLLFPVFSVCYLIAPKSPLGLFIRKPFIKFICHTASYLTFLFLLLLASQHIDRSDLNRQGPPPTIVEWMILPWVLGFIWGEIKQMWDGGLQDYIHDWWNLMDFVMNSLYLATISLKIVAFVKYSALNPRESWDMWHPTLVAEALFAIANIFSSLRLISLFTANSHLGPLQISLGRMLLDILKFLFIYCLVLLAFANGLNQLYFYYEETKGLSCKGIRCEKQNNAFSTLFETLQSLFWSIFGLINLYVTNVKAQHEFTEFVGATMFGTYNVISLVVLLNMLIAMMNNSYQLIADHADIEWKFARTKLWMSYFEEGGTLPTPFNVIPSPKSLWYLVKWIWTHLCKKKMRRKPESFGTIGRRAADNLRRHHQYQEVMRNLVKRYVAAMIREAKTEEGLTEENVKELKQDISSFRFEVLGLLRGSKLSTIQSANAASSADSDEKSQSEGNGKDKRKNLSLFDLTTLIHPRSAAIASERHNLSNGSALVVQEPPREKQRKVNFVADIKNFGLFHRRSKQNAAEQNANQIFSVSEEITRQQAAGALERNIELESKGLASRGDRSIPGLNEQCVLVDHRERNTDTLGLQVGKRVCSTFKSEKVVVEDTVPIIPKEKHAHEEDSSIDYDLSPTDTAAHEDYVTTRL

The target in this assay is Short transient receptor potential channel 4 (Mus musculus) (UniProt Q9QUQ5). The experiment in a line: blockers of DAMGO-evoked TRPC4 calcium flux – Fluo4 calcium, HEK293 TRPC4beta/mu-opioid cells, primary screen (AID 2247). The following applies: at 10 µM; active compounds read low. The method, boiled down:
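Material: HEK293 cells with stable TRPC4beta plus mu-opioid receptor expression / Probe or stimulus: DAMGO in two steps, submaximal then maximal / Compound: single concentration per test compound / Technique: kinetic Fluo4 fluorescence imaging of calcium influx / Read-out: per-well B score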
(In general: A change in cytosolic calcium serves as a functional read-out for many receptors and channels.)
Regarding `CC1CCN(CCCn2c(SCC(=O)NC3CCCC3)nc3ccccc3c2=O)CC1`, the B-score entry is “inactive”.
Take `O=C(Nc1nnc(C2=COCCO2)o1)c1ccc([N+](=O)[O-])s1`: the B-score result was “inactive”.
Under `COc1cc(NS(=O)(=O)c2ccc3ccccc3c2)c2ncccc2c1` stands -6 (active).
Under `N#C/C(=C/c1ccc(Cl)cc1)NC(=O)c1ccccc1` stands “inactive”.
Consider `CCC1(c2ccccc2)NC(=O)N(CC(=O)c2ccc3c(c2)OCO3)C1=O` (configuration not stated), for which the B-score result was “inactive”.
On to `Cc1ccccc1N(C(=O)Cc1cccs1)C(C(=O)NC1CCCCC1)c1cn(C)nc1C` (configuration not stated), for which the B-score result was “inactive”.
With `COc1ccc(CN2CCCC(CNC(=O)c3ccc(F)cc3)C2)cc1OC` (configuration not stated), the B-score is -6 (active).
Consider `Cc1cccc(Cn2c(SCCO)nc3c2c(=O)n(C)c(=O)n3C)c1`, for which the B-score entry was “inactive”.
Under `COc1cccc2cc(C(N)=O)/c(=N\NC(=O)c3ccccc3)oc12` stands -6 (active).
Consider `O=C(O)CCn1cc(/C=C/C(=O)c2ccc(Cl)cc2)c(-c2cccc(Br)c2)n1`, for which the B-score is -6 (active).
The entry for `Cc1noc(C)c1COc1ccccc1C(=O)N(C)CC(=O)Nc1cccc(F)c1` is “inactive”; for `O=C(c1cc2cc(F)ccc2[nH]1)N1CCN(c2ccc(F)cc2)CC1` it is “inactive”; for `O=S(=O)(O)Oc1c[nH]c2ccccc12` it is “inactive”.
As for `Cc1ccc(NC(=O)CSc2nc(=O)n(CCN(C)C)c3c2CCCC3)c(C)c1`, the B-score result was “inactive”.
The entry for `COc1ccc(C(=O)N/N=c2\oc3ccccc3cc2C(N)=O)cc1` is “inactive”; for `Cc1[nH]n(C)c(=O)c1C(=O)c1c(-c2c(Cl)cccc2Cl)noc1C` it is -6 (active).
Under `CC(=O)NC1CC2CCCC(C1)N2CC(=O)Nc1ccccc1` (configuration not stated) stands “inactive”; under `COc1cccc(N(CC(=O)NCc2ccccc2)C(=O)CCC(=O)Nc2nccs2)c1`, “inactive”; under `COc1ccc(-n2cc(CNC3CCOCC3)c(-c3cccc(F)c3)n2)cc1`, “inactive”.
Turning to `O=C(CCN1CCc2ccccc2C(O)(c2ccccc2)C1)c1ccc2c(c1)OCCO2` (configuration not stated), the B-score is -7 (active).
As for `COc1ccc(N2C(=O)C3C(C2=O)C(C(=O)c2ccccc2)N2CCCC32)cc1` (configuration not stated), the B-score entry was “inactive”.
For the compound `Cc1cccc2cc(CN(Cc3nnnn3Cc3ccccc3)C3CCCC3)c(=O)[nH]c12`, the B-score is -7 (active).
Regarding `CCOC(=O)C1CCN(Cc2ccc(-c3ccccc3)cc2)CC1`, the B-score result is “inactive”.
Take `CCN(CC)CCN(C(=O)c1cc(Cl)sc1Cl)c1nc2cc3c(cc2s1)OCO3`: the B-score result is “inactive”.
`CCOc1ccc(Cn2c(SCCCCC#N)nc3c2c(=O)n(C)c(=O)n3C)cc1OCC`: the B-score was -5 (active).
Under `COc1ccc(-n2ncc3c(SCC(=O)NNC(C)=O)ncnc32)cc1` stands “inactive”; under `O=S(=O)(/C=C/c1ccccc1)N1CCNCC1`, “inactive”.
`Cc1ccc(Cn2nnc3c(=O)[nH]c(C4CCN(S(=O)(=O)/C=C/c5ccccc5)CC4)nc32)cc1`: the B-score entry was “inactive”.
As for `CCc1ccc(C(CNc2nc(C(F)(F)F)nc3ccccc23)N(C)C)cc1` (configuration not stated), the B-score is -7 (active).
`CCc1ccc2oc(=O)cc(CN3CCCCC3C)c2c1` (configuration not stated): the B-score result was “inactive”.
The entry for `CN(CC(=O)Nc1cccc(F)c1)C(=O)C1=COCCO1` is “inactive”; for `COc1ccc(CN2CCCC(C(=O)c3ccc(Cl)cc3)C2)cc1Cn1cncn1` (configuration not stated) it is -7 (active).
In the case of `CCCCCCCCCOC1OC(CO)C(O)C(O)C1NC(C)=O` (configuration not stated), the B-score entry was “inactive”.
As to `Nc1cc(N)nc(SCc2cccc(F)c2)n1`, the B-score entry was “inactive”.
`Cn1c(C(=O)N2CCCC(C(=O)NCc3ccccc3)C2)cc2sccc21` (configuration not stated): the B-score result was “inactive”.
Under `COc1ccc(-c2cc(C(=O)N(C)Cc3ccccc3)c3ccccc3n2)cc1` stands “inactive”.
The entry for `COCCn1c(SC(C)C(=O)NC2CC2)nnc1-c1cccc(C)c1` (configuration not stated) is “inactive”; for `c1ccc(Nc2n[nH]nc2-c2ccccc2)cc1` it is -6 (active).
Regarding `COc1ccccc1CN1CCN(C(c2ccccc2)c2ccccc2)CC1`, the B-score entry is “inactive”.
As to `c1ccc(-c2ccccc2OCCN2CCCCC2)cc1`, the B-score entry is “inactive”.
Under `O=C(O)C(F)(F)C(NCc1ccccc1)c1ccccc1` (configuration not stated) stands “inactive”; under `Cc1ccc2nc(C)cc(N/N=C/c3ccc(F)cc3)c2c1`, “inactive”.
`c1ccc(COc2ccccc2CNCc2cccnc2)cc1`: the B-score result is “inactive”.
On to `CSCCNCc1cn(-c2ccc(F)cc2F)nc1-c1ccccc1C`, for which the B-score is -7 (active).
Under `O=C(O)c1ccccc1C(=O)Nc1ccccc1[N+](=O)[O-]` stands “inactive”; under `Cc1ccc(O)c(CNc2nc3ccccc3n2C)c1`, “inactive”.
For the compound `Cn1c(=O)[nH]c(=O)c2c1nc(NCCCn1ccnc1)n2Cc1cccc(Br)c1`, the B-score entry is “inactive”.
For `COc1ccc(N(Cc2cc3ccc(C)cc3[nH]c2=O)S(=O)(=O)c2ccccc2)cc1`, the B-score entry is “inactive”.
As to `CCn1cc(CN2CCC(n3nccc3NC(=O)CCCc3ccccc3)CC2)c(C)n1`, the B-score result is “inactive”.
`COc1cc(CNC2CCCCC2)c(Br)cc1OC1CCCC1`: the B-score entry was “inactive”.
Take `Cc1sc(NC(=O)C2C3CCC(O3)C2C(=O)O)c(C(=O)OC(C)C)c1-c1ccc(Cl)cc1` (configuration not stated): the B-score entry is “inactive”.
For `COc1ccc(/C=N/Nc2ncnc3sc4c(c23)CCCC4)cc1O`, the B-score result was “inactive”.
`COc1ccc(NC(=O)NC2CC3CCCC(C2)N3Cc2ccccc2)cc1` (configuration not stated): the B-score result was “inactive”.
`CCN1CCN(CC(=O)Nc2sc3c(c2C#N)CCC3)CC1`: the B-score entry was “inactive”.
For `Cc1ccc(OCC(=O)NNC(=S)NCc2ccccc2)cc1`, the B-score result is “inactive”.
Consider `COc1ccc(CCN2C(=O)C3CC=C(C)CC3C2=O)cc1OC` (configuration not stated), for which the B-score result is “inactive”.
Turning to `COc1cc2ccccc2cc1C(=O)N1CCOCC1`, the B-score entry is “inactive”.
Regarding `NS(=O)(=O)c1ccc(NC(=S)Nc2ccc(Br)c(Cl)c2)cc1`, the B-score entry is “inactive”.
Under `O=C(CN(Cc1ccc(Br)cc1)S(=O)(=O)c1ccccc1)NCc1ccncc1` stands “inactive”; under `Cc1ccc(CSc2nc(-c3ccccc3)c(C#N)c(=O)[nH]2)cc1`, -6 (active); under `N#Cc1c(-c2ccccc2)nc(SCc2ccc([N+](=O)[O-])cc2)[nH]c1=O`, “inactive”.
In the case of `CCCCc1nc(SCC(=O)Nc2nnc(C(C)C)s2)n[nH]1`, the B-score entry was “inactive”.
For the compound `CN(C)c1cc(N)c2ccccc2n1` (tested in a mixture with another compound), the B-score was -5 (active).
Turning to `Clc1ccc(-c2ncc3ccccn23)c(Cl)c1`, the B-score result is “inactive”.
As for `CCOC(=O)/C(C#N)=C/c1cn(CCC(=O)O)nc1-c1ccc(Br)cc1`, the B-score result was “inactive”.
Regarding `COc1ccc(/C(C)=N/N2CCOCC2)c(O)c1`, the B-score entry is “inactive”.
In the case of `Cc1cccc(-c2ncc(CN3CCC(CO)(CCCc4ccccc4)CC3)cn2)c1`, the B-score entry is “inactive”.
